Reference: ChEMBL document CHEMBL1921735, “Antibacterial optimization of 4-aminothiazolyl analogues of the natural product GE2270 A: identification of the cycloalkylcarboxylic acids” (J Med Chem, 2011)
≈ marks a conversion by molar mass, not a printed value. Calls of active or inactive are those of the source.

Legend:
Staphylococcus aureus [1] = test: Antibacterial activity against GE2270-A-resistant Staphylococcus aureus harboring tufA G258D mutant gene by CLSI M07-A8 method; format: functional
Staphylococcus aureus [2] = test: Antibacterial activity against methicillin-resistant Staphylococcus aureus isolate A4.018 by CLSI M07-A8 method; format: functional
Streptococcus pneumoniae = test: Antibacterial activity against Streptococcus pneumoniae by CLSI M07-A8 method; format: functional, organism-based
How it was run: (§1)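 Broth microdilution MIC run per CLSI M07-A8 (2009).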

Enterococcus faecium = test: Antibacterial activity against Enterococcus faecium 7130724 by CLSI M07-A8 method; format: functional; how it was run: as §1
Streptococcus pyogenes = test: Antibacterial activity against Streptococcus pyogenes ATCC BAA-595 by CLSI M07-A8 method; format: functional; how it was run: as §1
Enterococcus faecalis = test: Antibacterial activity against Enterococcus faecalis ATCC 29212 by CLSI M07-A8 method; format: functional; how it was run: as §1

SMILES	Activity (Staphylococcus aureus [1])	MIC (Staphylococcus aureus [2])	Activity (Streptococcus pneumoniae)	MIC (Enterococcus faecium)	MIC (Streptococcus pyogenes)	MIC (Enterococcus faecalis)	MIC (Staphylococcus aureus [1])
CNC(=O)C[C@@H]1NC(=O)c2csc(n2)-c2ccc(-c3nc(NC(=O)CC[C@@H](C)C(=O)O)cs3)nc2-c2csc(n2)-c2csc(n2)[C@H]([C@@H](O)c2ccccc2)NC(=O)CNC(=O)c2nc(sc2COC)[C@H](C(C)C)NC(=O)c2nc1sc2C	inactive	0.25 µg/mL (≈ 0.204 µM)	Active	0.25 µg/mL (≈ 0.204 µM)	4 µg/mL (≈ 3.27 µM)	0.125 µg/mL (≈ 0.102 µM)	–
CNC(=O)C[C@@H]1NC(=O)c2csc(n2)-c2ccc(-c3nc(NC(=O)[C@H]4CC[C@@H](C(=O)O)CC4)cs3)nc2-c2csc(n2)-c2csc(n2)[C@H]([C@@H](O)c2ccccc2)NC(=O)CNC(=O)c2nc(sc2COC)[C@H](C(C)C)NC(=O)c2nc1sc2C	–	0.25 µg/mL (≈ 0.2 µM)	Active	0.25 µg/mL (≈ 0.2 µM)	4 µg/mL (≈ 3.2 µM)	0.125 µg/mL (≈ 0.1 µM)	–
CNC(=O)C[C@@H]1NC(=O)c2csc(n2)-c2ccc(-c3nc(NC(=O)OCCCN)cs3)nc2-c2csc(n2)-c2csc(n2)[C@H]([C@@H](O)c2ccccc2)NC(=O)CNC(=O)c2nc(sc2COC)[C@H](C(C)C)NC(=O)c2nc1sc2C	inactive	1 µg/mL (≈ 0.835 µM)	Active	1 µg/mL (≈ 0.835 µM)	16 µg/mL (≈ 13.4 µM)	1 µg/mL (≈ 0.835 µM)	–
CNC(=O)C[C@@H]1NC(=O)c2csc(n2)-c2ccc(-c3nc(NC(=O)CCCC(=O)O)cs3)nc2-c2csc(n2)-c2csc(n2)[C@H]([C@@H](O)c2ccccc2)NC(=O)CNC(=O)c2nc(sc2COC)[C@H](C(C)C)NC(=O)c2nc1sc2C	inactive	0.25 µg/mL (≈ 0.207 µM)	Active	0.5 µg/mL (≈ 0.413 µM)	8 µg/mL (≈ 6.61 µM)	0.25 µg/mL (≈ 0.207 µM)	–
CNC(=O)C[C@@H]1NC(=O)c2csc(n2)-c2ccc(-c3nc(NC(=O)c4ccnc(C(=O)O)c4)cs3)nc2-c2csc(n2)-c2csc(n2)[C@H]([C@@H](O)c2ccccc2)NC(=O)CNC(=O)c2nc(sc2COC)[C@H](C(C)C)NC(=O)c2nc1sc2C	–	8 µg/mL (≈ 6.42 µM)	Active	8 µg/mL (≈ 6.42 µM)	> 32 µg/mL	2 µg/mL (≈ 1.61 µM)	–
CNC(=O)C[C@@H]1NC(=O)c2csc(n2)-c2ccc(-c3nc(C4=N[C@H](C(=O)N5CCC[C@H]5C(N)=O)CO4)cs3)nc2-c2csc(n2)-c2csc(n2)[C@H]([C@@H](O)c2ccccc2)NC(=O)CNC(=O)c2nc(sc2COC)[C@H](C(C)C)NC(=O)c2nc1sc2C	–	0.25 µg/mL (≈ 0.194 µM)	Active	0.25 µg/mL (≈ 0.194 µM)	1 µg/mL (≈ 0.775 µM)	0.5 µg/mL (≈ 0.387 µM)	–
CNC(=O)C[C@@H]1NC(=O)c2csc(n2)-c2ccc(-c3nc(-n4cnc(C(=O)O)c4)cs3)nc2-c2csc(n2)-c2csc(n2)[C@H]([C@@H](O)c2ccccc2)NC(=O)CNC(=O)c2nc(sc2COC)[C@H](C(C)C)NC(=O)c2nc1sc2C	–	4 µg/mL (≈ 3.36 µM)	Active	> 32 µg/mL	> 32 µg/mL	4 µg/mL (≈ 3.36 µM)	> 32 µg/mL
CNC(=O)C[C@@H]1NC(=O)c2csc(n2)-c2ccc(-c3nc(NC(=O)CC(=O)O)cs3)nc2-c2csc(n2)-c2csc(n2)[C@H]([C@@H](O)c2ccccc2)NC(=O)CNC(=O)c2nc(sc2COC)[C@H](C(C)C)NC(=O)c2nc1sc2C	inactive	1 µg/mL (≈ 0.846 µM)	Active	2 µg/mL (≈ 1.69 µM)	8 µg/mL (≈ 6.77 µM)	1 µg/mL (≈ 0.846 µM)	–
CNC(=O)C[C@@H]1NC(=O)c2csc(n2)-c2ccc(-c3nc(NC(=O)c4ccc(C(=O)O)cc4)cs3)nc2-c2csc(n2)-c2csc(n2)[C@H]([C@@H](O)c2ccccc2)NC(=O)CNC(=O)c2nc(sc2COC)[C@H](C(C)C)NC(=O)c2nc1sc2C	–	0.125 µg/mL (≈ 0.1 µM)	Active	0.125 µg/mL (≈ 0.1 µM)	4 µg/mL (≈ 3.21 µM)	0.125 µg/mL (≈ 0.1 µM)	–
CNC(=O)C[C@@H]1NC(=O)c2csc(n2)-c2ccc(-c3nc(NC(=O)OCCCCCN)cs3)nc2-c2csc(n2)-c2csc(n2)[C@H]([C@@H](O)c2ccccc2)NC(=O)CNC(=O)c2nc(sc2COC)[C@H](C(C)C)NC(=O)c2nc1sc2C	inactive	1 µg/mL (≈ 0.816 µM)	Active	0.5 µg/mL (≈ 0.408 µM)	8 µg/mL (≈ 6.53 µM)	0.5 µg/mL (≈ 0.408 µM)	–
CNC(=O)C[C@@H]1NC(=O)c2csc(n2)-c2ccc(-c3nc(NC(C)=O)cs3)nc2-c2csc(n2)-c2csc(n2)[C@H]([C@@H](O)c2ccccc2)NC(=O)CNC(=O)c2nc(sc2COC)[C@H](C(C)C)NC(=O)c2nc1sc2C	–	2 µg/mL (≈ 1.76 µM)	Active	1 µg/mL (≈ 0.878 µM)	> 32 µg/mL	1 µg/mL (≈ 0.878 µM)	> 32 µg/mL
CNC(=O)C[C@@H]1NC(=O)c2csc(n2)-c2ccc(-c3nc(NC(=O)C45CCC(C(=O)O)(CC4)CC5)cs3)nc2-c2csc(n2)-c2csc(n2)[C@H]([C@@H](O)c2ccccc2)NC(=O)CNC(=O)c2nc(sc2COC)[C@H](C(C)C)NC(=O)c2nc1sc2C	–	0.25 µg/mL (≈ 0.196 µM)	Active	0.25 µg/mL (≈ 0.196 µM)	4 µg/mL (≈ 3.13 µM)	0.125 µg/mL (≈ 0.0979 µM)	–
CNC(=O)C[C@@H]1NC(=O)c2csc(n2)-c2ccc(-c3nc(NC(=O)O[C@H]4CC[C@@H](C(=O)O)CC4)cs3)nc2-c2csc(n2)-c2csc(n2)[C@H]([C@@H](O)c2ccccc2)NC(=O)CNC(=O)c2nc(sc2COC)[C@H](C(C)C)NC(=O)c2nc1sc2C	–	0.125 µg/mL (≈ 0.0987 µM)	Active	0.125 µg/mL (≈ 0.0987 µM)	1 µg/mL (≈ 0.79 µM)	0.125 µg/mL (≈ 0.0987 µM)	–
CNC(=O)C[C@@H]1NC(=O)c2csc(n2)-c2ccc(-c3nc(NS(N)(=O)=O)cs3)nc2-c2csc(n2)-c2csc(n2)[C@H]([C@@H](O)c2ccccc2)NC(=O)CNC(=O)c2nc(sc2COC)[C@H](C(C)C)NC(=O)c2nc1sc2C	–	4 µg/mL (≈ 3.4 µM)	Active	4 µg/mL (≈ 3.4 µM)	> 32 µg/mL	2 µg/mL (≈ 1.7 µM)	> 32 µg/mL
CNC(=O)C[C@@H]1NC(=O)c2csc(n2)-c2ccc(-c3nc(NC(=O)OCCN4CCOCC4)cs3)nc2-c2csc(n2)-c2csc(n2)[C@H]([C@@H](O)c2ccccc2)NC(=O)CNC(=O)c2nc(sc2COC)[C@H](C(C)C)NC(=O)c2nc1sc2C	inactive	1 µg/mL (≈ 0.798 µM)	Active	0.5 µg/mL (≈ 0.399 µM)	> 32 µg/mL	0.5 µg/mL (≈ 0.399 µM)	–
CNC(=O)C[C@@H]1NC(=O)c2csc(n2)-c2ccc(-c3nc(NC(=O)OCC(C)(C)N)cs3)nc2-c2csc(n2)-c2csc(n2)[C@H]([C@@H](O)c2ccccc2)NC(=O)CNC(=O)c2nc(sc2COC)[C@H](C(C)C)NC(=O)c2nc1sc2C	inactive	2 µg/mL (≈ 1.65 µM)	Active	1 µg/mL (≈ 0.825 µM)	8 µg/mL (≈ 6.6 µM)	1 µg/mL (≈ 0.825 µM)	–
CNC(=O)C[C@@H]1NC(=O)c2csc(n2)-c2ccc(-c3nc(NC(=O)/C=C\C(=O)O)cs3)nc2-c2csc(n2)-c2csc(n2)[C@H]([C@@H](O)c2ccccc2)NC(=O)CNC(=O)c2nc(sc2COC)[C@H](C(C)C)NC(=O)c2nc1sc2C	inactive	1 µg/mL (≈ 0.837 µM)	Active	2 µg/mL (≈ 1.67 µM)	16 µg/mL (≈ 13.4 µM)	1 µg/mL (≈ 0.837 µM)	–
CNC(=O)C[C@@H]1NC(=O)c2csc(n2)-c2ccc(-c3nc(NS(C)(=O)=O)cs3)nc2-c2csc(n2)-c2csc(n2)[C@H]([C@@H](O)c2ccccc2)NC(=O)CNC(=O)c2nc(sc2COC)[C@H](C(C)C)NC(=O)c2nc1sc2C	–	2 µg/mL (≈ 1.7 µM)	Active	4 µg/mL (≈ 3.41 µM)	> 32 µg/mL	2 µg/mL (≈ 1.7 µM)	> 32 µg/mL
CNC(=O)C[C@@H]1NC(=O)c2csc(n2)-c2ccc(-c3nc(NC(=O)C(C)(C)CCCC(C)(C)C(=O)O)cs3)nc2-c2csc(n2)-c2csc(n2)[C@H]([C@@H](O)c2ccccc2)NC(=O)CNC(=O)c2nc(sc2COC)[C@H](C(C)C)NC(=O)c2nc1sc2C	inactive	4 µg/mL (≈ 3.09 µM)	Active	1 µg/mL (≈ 0.772 µM)	> 32 µg/mL	1 µg/mL (≈ 0.772 µM)	–
CNC(=O)C[C@@H]1NC(=O)c2csc(n2)-c2ccc(-c3nc(NC(=O)c4ccc(C(=O)O)nc4)cs3)nc2-c2csc(n2)-c2csc(n2)[C@H]([C@@H](O)c2ccccc2)NC(=O)CNC(=O)c2nc(sc2COC)[C@H](C(C)C)NC(=O)c2nc1sc2C	–	4 µg/mL (≈ 3.21 µM)	Active	8 µg/mL (≈ 6.42 µM)	> 32 µg/mL	4 µg/mL (≈ 3.21 µM)	–
CNC(=O)C[C@@H]1NC(=O)c2csc(n2)-c2ccc(-c3nc(NC(=O)O[C@H]4C[C@@H](C(=O)O)C[C@@H]4N)cs3)nc2-c2csc(n2)-c2csc(n2)[C@H]([C@@H](O)c2ccccc2)NC(=O)CNC(=O)c2nc(sc2COC)[C@H](C(C)C)NC(=O)c2nc1sc2C	–	2 µg/mL (≈ 1.58 µM)	Active	4 µg/mL (≈ 3.16 µM)	2 µg/mL (≈ 1.58 µM)	1 µg/mL (≈ 0.789 µM)	–
CNC(=O)C[C@@H]1NC(=O)c2csc(n2)-c2ccc(-c3nc(NC(=O)[C@H]4CC[C@@H]4C(=O)O)cs3)nc2-c2csc(n2)-c2csc(n2)[C@H]([C@@H](O)c2ccccc2)NC(=O)CNC(=O)c2nc(sc2COC)[C@H](C(C)C)NC(=O)c2nc1sc2C	–	0.25 µg/mL (≈ 0.205 µM)	Active	0.5 µg/mL (≈ 0.409 µM)	4 µg/mL (≈ 3.27 µM)	0.25 µg/mL (≈ 0.205 µM)	–
CNC(=O)C[C@@H]1NC(=O)c2csc(n2)-c2ccc(-c3nc(NC(=O)[C@H]4CC[C@@H](C(=O)O)C4)cs3)nc2-c2csc(n2)-c2csc(n2)[C@H]([C@@H](O)c2ccccc2)NC(=O)CNC(=O)c2nc(sc2COC)[C@H](C(C)C)NC(=O)c2nc1sc2C	–	0.25 µg/mL (≈ 0.202 µM)	Active	0.25 µg/mL (≈ 0.202 µM)	4 µg/mL (≈ 3.23 µM)	0.25 µg/mL (≈ 0.202 µM)	–
CNC(=O)C[C@@H]1NC(=O)c2csc(n2)-c2ccc(-c3nc(NC(=O)O[C@H]4C[C@H](C(=O)O)C4)cs3)nc2-c2csc(n2)-c2csc(n2)[C@H]([C@@H](O)c2ccccc2)NC(=O)CNC(=O)c2nc(sc2COC)[C@H](C(C)C)NC(=O)c2nc1sc2C	–	0.125 µg/mL (≈ 0.101 µM)	Active	0.06 µg/mL (≈ 0.0484 µM)	2 µg/mL (≈ 1.61 µM)	0.06 µg/mL (≈ 0.0484 µM)	–
